# Measurements reported in PMC6260118 (Thrombosis and Haemostasis, 2017).
# Read-outs that look alike come from different tables or passages of the source.
# Key:
# [1] = system: clot fibrin; assay type: in vivo, human
# [2] = system: edoxaban-induced anticoagulation; experiment: Whole blood clotting time; assay type: in vivo, human
# Outline: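 Native whole blood was tested in glass tubes with no activator or anticoagulant, three tubes of 0.5 ml each. Clotting time was read by tilt-tube visual inspection. Testing began in Period 2 of the 50 mg cohort and continued in all later cohorts, and the 25 mg cohort was repeated with it. IV test compound or saline was given about 3 h after edoxaban 60 mg orally, with follow-up to 24 h. Groups were compared by ANOVA with Tukey HSD, p<0.05.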
# [3] = system: anticoagulant-induced bleeding; conditions: pre-clinical animal models of anticoagulant-induced bleeding; cited from earlier work
# [4] = system: hepatic cytochrome enzymes or membrane transporters; conditions: cited from earlier work
# [5] = system: plasma proteins; conditions: cited from earlier work
# [6] = cited from earlier work
# [7] = system: edoxaban-induced anticoagulation; experiment: Thromboelastography reaction time; assay type: in vivo, human; conditions: within cohorts and across escalating dose cohorts
# Outline: (§1)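 Whole blood was tested serially by point-of-care prothrombin time and by thromboelastography reaction time. Subjects were healthy volunteers in escalating-dose cohorts of 8 active and 2 placebo. They received single slow IV test compound or saline about 3 h after a single 60 mg oral dose of edoxaban.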
# [8] = Phase I safety and tolerability, adverse events; assay type: in vivo, human
# Outline: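 The trial was a randomised, double-blind, placebo-controlled phase I study with eight cohorts of 10 healthy subjects each, randomised 8:2 to test compound or saline. Single IV doses were given alone and then about 3 h after edoxaban 60 mg orally. Safety was assessed in everyone dosed at least once: adverse events, vital signs, pulse oximetry, ECGs, clinical laboratory tests, fecal occult blood and concomitant medications. Treatment-emergent events were those starting on or after dosing.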
# [9] = system: edoxaban-induced anticoagulation; experiment: Whole blood point-of-care prothrombin time; assay type: in vivo, human; conditions: within cohorts and across escalating dose cohorts
# Outline: as §1
# [10] = Pharmacokinetics of ciraparantag and metabolite BAP in serum/plasma and urine; assay type: in vivo, human; conditions: for dose proportionality of pharmacokinetics: based on Cmax and t½, 5-300 mg
# Outline: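 Healthy non-smoking adults aged 18–65 received single escalating doses of test compound from 5 to 300 mg. Each dose was a sterile aqueous solution given by slow IV injection into an indwelling catheter, alone and, after at least four days' washout, about 3 h after oral edoxaban 60 mg. Parent compound and its piperazine metabolite were measured in serum/plasma and in urine pooled over the first 24 h.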
# [11] = single IV dose 100 to 300 mg following edoxaban 60 mg
# [12] = ciraparantag arm N=66, number (% of subjects)
structure (smiles),measurement,setting,value
"CN1CCc2nc(C(=O)N[C@@H]3C[C@@H](C(=O)N(C)C)CC[C@@H]3NC(=O)C(=O)Nc3ccc(Cl)cn3)sc2C1 [edoxaban, reference compound]",mean fibrin diameter,"[1]; edoxaban anticoagulation without reversal, native state ∼250 nm",~125 nm
same,effect on WBCT,[2]; edoxaban 60 mg oral,significant elevation
N=C(N)NCCC[C@H](N)C(=O)NCCCN1CCN(CCCNC(=O)[C@@H](N)CCCNC(=N)N)CC1 [ciraparantag],blood loss,[3],reduces blood loss to baseline levels
same,interaction with hepatic cytochrome enzymes or membrane transporters,[4],does not interact substantially
same,binding to plasma proteins,[5],no significant binding
same,binding to a selected spectrum of cardiovascular and antiepileptic drugs,[6],no binding
same,binding to anticoagulants,[6]; non-covalent hydrogen bonding and charge-charge interactions,"binds similarly to the new oral Xa inhibitors, edoxaban, rivaroxaban and apixaban, and to the oral thrombin inhibitor, dabigatran, but not to argatroban or warfarin"
same,mean fibrin diameter,"[1]; 25 mg ciraparantag after edoxaban 60 mg, partial reversal",~200 nm
same,mean fibrin diameter,"[1]; 100 mg ciraparantag after edoxaban 60 mg, full reversal",~250 nm
same,mean fibrin diameter,"[1]; 300 mg ciraparantag after edoxaban 60 mg, full reversal",~250 nm
same,time to restoration of fibrin strands to baseline levels,[1]; single i.v. dose of 100 mg ciraparantag after edoxaban,≤ 30 min
same,reversal of edoxaban-induced anticoagulation (WBCT) within 10 min,[2]; 50 mg ciraparantag IV after edoxaban 60 mg,Significant reversal
same,reversal of edoxaban-induced anticoagulation (WBCT),[2]; 100–300 mg ciraparantag IV (Cohorts 5 to 7) after edoxaban 60 mg,essentially full reversal
same,effect on WBCT,[2]; ciraparantag in the absence of edoxaban,no effect
same,duration of reversal of anticoagulation,[2]; [11],at least 24 hours
same,time to full reversal of anticoagulation,[2]; [11],≤ 10 min
same,anticoagulation above baseline,"[2]; within 30 min of injection, after therapeutic dose of edoxaban",less than 10%
same,change in mean TEG-R,[7],no change over time
same,Number of subjects who died,[8]; ciraparantag arm N=66,0
same,Number of subjects with SAE,[8]; ciraparantag arm N=66,0
same,Number of AEs,"[8]; ciraparantag arm N=66, all single IV doses, Periods 1 and 2",204
same,Number of AEs per subject: 0,[8]; [12],17 (25.8 %)
same,Number of AEs per subject: 1,[8]; [12],10 (15.2 %)
same,Number of AEs per subject: 2–3,[8]; [12],16 (24.2 %)
same,Number of AEs per subject: 4–5,[8]; [12],9 (13.6 %)
same,Number of AEs per subject: >5,[8]; [12],14 (21.2 %)
same,Number of subjects with AE,[8]; [12],49 (74.2 %)
same,Number of subjects with AE related to Ciraparantag/Placebo,[8]; [12],36 (54.5 %)
same,Number of subjects with AE related to edoxaban,[8]; [12],5 (7.6 %)
same,Number of subjects with AE related to study drug,[8]; [12],38 (57.6 %)
same,Number of subjects with TEAE,[8]; [12],49 (74.2 %)
same,"Changes in blood counts, blood chemistries (electrolytes, bilirubin, hepatic enzymes) or electrocardiograms","[8]; healthy subjects, single IV doses 5-300 mg",no significant changes
same,change in mean PoC-PT,[9],no change over time
same,dose proportionality of pharmacokinetics,[10],dose-proportional pharmacokinetics
same,main elimination route,[10]; healthy subjects,Renal excretion of ciraparantag metabolite
same,half-life,"[10]; human, serum, iv, 5 mg",~12 min
same,Cmax,"[10]; human, serum, iv, 300 mg",~10600 ng/mL
"NCCCN1CCN(CCCN)CC1 [BAP, 1,4-bis(3-aminopropyl)-piperazine]",dose proportionality of pharmacokinetics,[10],dose-proportional pharmacokinetics
